# Laboratory results: ChEMBL document CHEMBL1135419, “Molecular docking and high-throughput screening for novel inhibitors of protein tyrosine phosphatase-1B” (J Med Chem, 2002)
# Molecular target: T1, Tyrosine-protein phosphatase non-receptor type 1 (Homo sapiens, UniProt P18031)
# T1 sequence (P18031 whole entry): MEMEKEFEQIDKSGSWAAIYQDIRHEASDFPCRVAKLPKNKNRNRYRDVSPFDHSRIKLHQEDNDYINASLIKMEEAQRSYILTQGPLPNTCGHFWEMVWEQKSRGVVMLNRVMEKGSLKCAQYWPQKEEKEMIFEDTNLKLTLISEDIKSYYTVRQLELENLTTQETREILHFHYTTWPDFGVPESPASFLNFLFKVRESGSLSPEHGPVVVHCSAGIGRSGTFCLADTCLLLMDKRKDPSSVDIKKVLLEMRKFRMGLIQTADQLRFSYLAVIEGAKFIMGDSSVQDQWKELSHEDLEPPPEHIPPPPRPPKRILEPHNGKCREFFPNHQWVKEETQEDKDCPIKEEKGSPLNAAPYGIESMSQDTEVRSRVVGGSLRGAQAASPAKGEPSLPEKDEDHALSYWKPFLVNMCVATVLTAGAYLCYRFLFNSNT
# Assay: Inhibition of human Protein-tyrosine phosphatase 1B (PTP1B) dephosphorylation of insulin receptor peptide
# Procedure, shortened: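 Human recombinant PTP1B (residues 1-322) with 50 µM phosphopeptide substrate, room temperature, stopped with malachite green reagent, absorbance read at 620 nm. Docking-set assay: 1 nM enzyme in 25 mM HEPES pH 7.4, 125 mM NaCl, 1 mM EDTA, 10% glycerol, 10 mM DTT, no albumin, 10 min, DMSO below 10%, triplicates. HTS assay: 0.9 nM enzyme, pH 7.0, 0.03% BSA, 60 min.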
row,SMILES,IC50
1,O=C(O)c1ccc(/C=C2/SC(=S)N(Cc3ccccc3)C2=O)cc1,21.6 µM
2,CSc1[nH]nc(NC(=O)c2ccc(Cl)c(Cl)c2)c1S(=O)(=O)c1ccc(Cl)cc1,63.9 µM
3,O=C(O)c1ccc(N2C(=O)/C(=C\C=C\c3ccccc3)SC2=S)cc1,4.4 µM
4,COC(=O)c1ccc2nc(NC(=O)COC(=O)c3ccc(Br)o3)sc2c1,34.4 µM
5,Oc1cccc(-c2nc(-c3ccc(-c4ccccc4)cc3)c(-c3ccc(-c4ccccc4)cc3)[nH]2)c1,8.6 µM
6,O=C1NC(=O)C(=Cc2ccc(Sc3nc4ccc([N+](=O)[O-])cc4s3)c([N+](=O)[O-])c2)C(=O)N1,4.1 µM
7,O=C(Nc1ccccc1)Nc1cc(-c2ccc(Cl)cc2)nn1-c1ccccc1,12 µM
8,CCOc1cc(/C=C2/N=C(c3ccc4c(c3)OCO4)OC2=O)cc(Cl)c1OC(C)=O,35 µM
9,O=C(Nc1ccc(O)cc1)/C(=C/c1c[nH]c2ccccc12)NC(=O)c1ccccc1,21.5 µM
10,CC1=NN(c2cccc(Cl)c2)C(=O)/C1=C\c1ccc(-c2ccc(C(=O)O)c(Cl)c2)o1,19.3 µM
11,O=C(O)c1ccc(-c2ccc(/C=C3/S/C(=N\c4ccccc4)N(c4ccccc4)C3=O)o2)cc1O,9 µM
